Measurements taken from ChEMBL document CHEMBL3425433, “Discovery of bicyclic pyrazoles as class III histone deacetylase SIRT1 and SIRT2 inhibitors” (Bioorg Med Chem Lett, 2015).
Calls of active or inactive are those of the source. No cut-off for these calls is given here.

What was measured:
Histone deacetylase 2 = Histone deacetylase 2 (Homo sapiens, UniProt Q92769); assay: Inhibition of HDAC2 (unknown origin)
[1] = biological target: T1, Histone deacetylase 8 (Homo sapiens) (UniProt Q9BY41); assay: Inhibition of HDAC8 (unknown origin)
T1 sequence (whole entry): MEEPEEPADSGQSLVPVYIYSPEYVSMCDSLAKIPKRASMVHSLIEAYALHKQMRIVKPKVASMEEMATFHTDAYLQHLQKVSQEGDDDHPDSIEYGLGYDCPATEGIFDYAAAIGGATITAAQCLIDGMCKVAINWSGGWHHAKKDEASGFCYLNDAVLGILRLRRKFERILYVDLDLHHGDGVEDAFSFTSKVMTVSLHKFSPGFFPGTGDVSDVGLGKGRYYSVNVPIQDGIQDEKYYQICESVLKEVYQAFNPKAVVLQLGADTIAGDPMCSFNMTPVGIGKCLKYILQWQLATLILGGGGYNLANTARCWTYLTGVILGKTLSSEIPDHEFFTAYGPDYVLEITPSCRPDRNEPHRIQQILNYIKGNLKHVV

[2] = biological target: T2, NAD-dependent protein deacetylase sirtuin-2 (Homo sapiens) (UniProt Q8IXJ6); assay: Inhibition of His-tagged human recombinant SIRT2 expressed in Escherichia coli at 20 uM using Cbz-Lys(Ac)-AMC as substrate by fluorescence assay
T2 sequence (whole entry): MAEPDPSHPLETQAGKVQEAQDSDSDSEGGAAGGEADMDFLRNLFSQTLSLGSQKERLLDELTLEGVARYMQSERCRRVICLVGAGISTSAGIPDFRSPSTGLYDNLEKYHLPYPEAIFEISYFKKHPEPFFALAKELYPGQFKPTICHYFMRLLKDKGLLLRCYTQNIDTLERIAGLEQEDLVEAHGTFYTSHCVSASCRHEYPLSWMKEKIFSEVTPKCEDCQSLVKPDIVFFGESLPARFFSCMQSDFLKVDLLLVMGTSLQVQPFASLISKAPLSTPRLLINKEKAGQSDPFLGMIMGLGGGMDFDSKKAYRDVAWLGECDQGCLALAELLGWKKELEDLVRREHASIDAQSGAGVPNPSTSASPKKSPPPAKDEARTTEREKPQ
Outline: (§1)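 Fluorescence deacetylase assay with in-house Cbz-Lys(Ac)-AMC substrate. Values are means of three experiments on racemic material. Single-point lines were tested at 20 µM, and less than 20% inhibition was scored as no inhibition.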

[3] = biological target: Histone deacetylase 4 (Homo sapiens) (UniProt P56524); assay: Inhibition of HDAC4 (unknown origin)
[4] = biological target: T3, Histone deacetylase 7 (Homo sapiens) (UniProt Q8WUI4); assay: Inhibition of HDAC7 (unknown origin)
T3 sequence (whole entry): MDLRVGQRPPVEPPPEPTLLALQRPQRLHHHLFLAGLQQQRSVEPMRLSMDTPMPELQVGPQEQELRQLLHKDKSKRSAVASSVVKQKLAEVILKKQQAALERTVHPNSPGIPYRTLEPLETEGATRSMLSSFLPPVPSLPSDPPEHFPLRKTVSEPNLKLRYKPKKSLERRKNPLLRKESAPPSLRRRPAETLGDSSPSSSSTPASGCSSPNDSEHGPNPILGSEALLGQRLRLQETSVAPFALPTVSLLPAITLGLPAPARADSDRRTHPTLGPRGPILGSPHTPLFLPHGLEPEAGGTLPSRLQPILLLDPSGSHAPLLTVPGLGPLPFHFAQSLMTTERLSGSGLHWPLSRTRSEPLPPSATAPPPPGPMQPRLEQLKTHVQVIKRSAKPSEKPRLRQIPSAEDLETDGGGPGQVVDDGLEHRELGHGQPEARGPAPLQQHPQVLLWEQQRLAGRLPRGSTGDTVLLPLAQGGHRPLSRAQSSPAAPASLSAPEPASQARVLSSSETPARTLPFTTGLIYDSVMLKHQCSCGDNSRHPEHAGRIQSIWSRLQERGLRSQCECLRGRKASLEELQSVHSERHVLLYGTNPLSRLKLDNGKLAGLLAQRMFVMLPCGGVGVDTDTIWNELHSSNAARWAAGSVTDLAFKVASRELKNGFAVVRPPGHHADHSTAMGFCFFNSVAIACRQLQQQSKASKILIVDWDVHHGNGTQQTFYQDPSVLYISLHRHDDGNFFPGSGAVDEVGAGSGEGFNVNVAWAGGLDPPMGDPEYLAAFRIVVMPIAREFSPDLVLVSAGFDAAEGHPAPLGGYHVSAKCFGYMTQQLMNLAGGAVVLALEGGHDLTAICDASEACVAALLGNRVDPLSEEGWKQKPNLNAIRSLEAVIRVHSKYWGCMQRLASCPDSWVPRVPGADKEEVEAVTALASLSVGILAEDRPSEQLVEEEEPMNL

Histone deacetylase 1 = Histone deacetylase 1 (Homo sapiens, UniProt Q13547); assay: Inhibition of HDAC1 (unknown origin)
[5] = biological target: T4, NAD-dependent protein deacetylase sirtuin-1 (Homo sapiens) (UniProt Q96EB6); assay: Inhibition of His-tagged human recombinant SIRT1 expressed in Escherichia coli at 20 uM using Cbz-Lys(Ac)-AMC as substrate by fluorescence assay; outline: as §1
T4 sequence (whole entry): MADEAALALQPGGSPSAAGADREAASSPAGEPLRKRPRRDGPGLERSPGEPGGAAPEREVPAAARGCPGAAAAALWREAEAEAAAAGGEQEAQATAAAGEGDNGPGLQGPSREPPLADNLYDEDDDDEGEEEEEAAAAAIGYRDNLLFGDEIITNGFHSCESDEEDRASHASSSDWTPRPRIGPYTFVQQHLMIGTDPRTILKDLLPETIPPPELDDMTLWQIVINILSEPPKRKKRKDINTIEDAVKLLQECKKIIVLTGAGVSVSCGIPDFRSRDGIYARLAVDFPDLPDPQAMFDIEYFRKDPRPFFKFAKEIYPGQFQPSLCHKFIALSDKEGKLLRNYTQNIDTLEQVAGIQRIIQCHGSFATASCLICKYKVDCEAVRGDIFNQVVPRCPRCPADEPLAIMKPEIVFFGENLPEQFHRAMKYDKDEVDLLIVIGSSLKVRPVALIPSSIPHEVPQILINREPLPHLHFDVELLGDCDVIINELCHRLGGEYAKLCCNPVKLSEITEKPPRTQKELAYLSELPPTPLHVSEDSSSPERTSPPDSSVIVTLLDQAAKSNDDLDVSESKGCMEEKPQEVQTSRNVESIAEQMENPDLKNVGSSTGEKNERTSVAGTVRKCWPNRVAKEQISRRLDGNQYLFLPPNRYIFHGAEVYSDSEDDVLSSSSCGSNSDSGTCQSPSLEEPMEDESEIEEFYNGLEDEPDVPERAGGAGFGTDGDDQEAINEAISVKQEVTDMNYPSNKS

Chain of Histone deacetylase 2 (Q92769 whole entry): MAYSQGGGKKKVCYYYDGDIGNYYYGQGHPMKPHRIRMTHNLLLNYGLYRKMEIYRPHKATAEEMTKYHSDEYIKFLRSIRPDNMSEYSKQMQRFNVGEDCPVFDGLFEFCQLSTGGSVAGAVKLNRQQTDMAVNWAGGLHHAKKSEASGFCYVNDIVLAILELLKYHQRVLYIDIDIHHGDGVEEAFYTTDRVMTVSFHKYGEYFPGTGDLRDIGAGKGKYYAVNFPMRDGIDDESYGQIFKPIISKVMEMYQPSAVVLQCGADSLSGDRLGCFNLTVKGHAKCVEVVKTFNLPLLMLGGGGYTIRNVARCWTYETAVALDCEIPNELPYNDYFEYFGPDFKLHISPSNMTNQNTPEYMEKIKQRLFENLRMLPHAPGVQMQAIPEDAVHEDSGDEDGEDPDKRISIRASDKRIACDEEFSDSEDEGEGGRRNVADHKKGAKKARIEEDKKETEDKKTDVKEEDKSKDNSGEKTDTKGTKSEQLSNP
Chain of Histone deacetylase 4 (Homo sapiens) (P56524 whole entry): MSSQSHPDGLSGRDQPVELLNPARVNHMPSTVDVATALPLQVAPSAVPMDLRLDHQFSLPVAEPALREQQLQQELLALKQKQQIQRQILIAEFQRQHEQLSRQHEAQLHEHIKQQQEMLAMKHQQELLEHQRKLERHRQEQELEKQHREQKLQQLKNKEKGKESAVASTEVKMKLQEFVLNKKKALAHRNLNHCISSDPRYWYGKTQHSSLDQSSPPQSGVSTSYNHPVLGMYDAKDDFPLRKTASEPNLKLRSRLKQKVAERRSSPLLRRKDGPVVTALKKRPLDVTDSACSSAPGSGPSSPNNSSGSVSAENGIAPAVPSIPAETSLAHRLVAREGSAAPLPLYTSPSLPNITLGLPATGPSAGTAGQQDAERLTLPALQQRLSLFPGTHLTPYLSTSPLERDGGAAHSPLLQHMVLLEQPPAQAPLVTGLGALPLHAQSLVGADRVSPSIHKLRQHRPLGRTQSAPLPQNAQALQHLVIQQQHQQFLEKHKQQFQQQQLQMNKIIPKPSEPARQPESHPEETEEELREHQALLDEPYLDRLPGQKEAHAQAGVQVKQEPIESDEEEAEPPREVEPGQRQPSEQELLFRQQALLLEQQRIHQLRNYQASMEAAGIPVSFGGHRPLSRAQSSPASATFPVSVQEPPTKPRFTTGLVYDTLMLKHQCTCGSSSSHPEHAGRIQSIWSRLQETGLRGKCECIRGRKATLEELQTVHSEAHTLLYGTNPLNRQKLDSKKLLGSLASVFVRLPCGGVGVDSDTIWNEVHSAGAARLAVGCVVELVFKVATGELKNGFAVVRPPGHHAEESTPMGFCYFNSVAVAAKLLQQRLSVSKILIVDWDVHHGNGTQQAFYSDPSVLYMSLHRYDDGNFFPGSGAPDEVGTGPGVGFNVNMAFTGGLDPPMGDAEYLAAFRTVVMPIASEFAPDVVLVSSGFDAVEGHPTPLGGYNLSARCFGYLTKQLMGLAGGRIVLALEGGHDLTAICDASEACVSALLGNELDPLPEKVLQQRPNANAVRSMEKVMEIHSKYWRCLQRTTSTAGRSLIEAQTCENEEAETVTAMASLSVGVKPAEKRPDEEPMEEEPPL
Chain of Histone deacetylase 1 (Q13547 whole entry): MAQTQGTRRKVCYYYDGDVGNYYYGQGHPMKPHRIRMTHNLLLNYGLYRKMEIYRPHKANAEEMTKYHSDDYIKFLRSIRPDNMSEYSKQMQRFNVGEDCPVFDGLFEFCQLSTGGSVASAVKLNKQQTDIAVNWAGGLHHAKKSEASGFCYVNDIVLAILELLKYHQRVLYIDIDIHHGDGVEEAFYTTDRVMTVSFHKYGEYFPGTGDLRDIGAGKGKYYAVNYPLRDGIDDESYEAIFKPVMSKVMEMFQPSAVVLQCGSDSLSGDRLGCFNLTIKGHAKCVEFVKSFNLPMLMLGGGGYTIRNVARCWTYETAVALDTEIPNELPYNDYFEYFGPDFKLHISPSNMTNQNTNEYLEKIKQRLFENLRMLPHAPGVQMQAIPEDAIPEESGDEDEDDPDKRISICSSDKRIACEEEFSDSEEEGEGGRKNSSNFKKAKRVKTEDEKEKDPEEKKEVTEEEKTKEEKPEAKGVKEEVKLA

Row | inhibition (Histone deacetylase 2) | inhibition [1] | inhibition [2] | inhibition [3] | inhibition [4] | inhibition (Histone deacetylase 1) | inhibition [5] | SMILES
1 | inactive | inactive | < 20% | inactive | inactive | inactive | 42% | NC(=O)C1CCCc2c(-c3ccc(F)cc3)n[nH]c21 (racemic)
2 | inactive | inactive | < 20% | inactive | inactive | inactive | < 20% | CNC(=O)C1CCCc2c(-c3ccc(Cl)cc3)n[nH]c21 (racemic)
3 | inactive | inactive | 11% | inactive | inactive | inactive | < 20% | NC(=O)C1CCCc2c(-c3ccccc3Cl)n[nH]c21 (racemic)
4 | inactive | inactive | < 20% | inactive | inactive | inactive | < 20% | NC(=O)C1CCCc2c(-c3ccc(C(F)(F)F)cc3)n[nH]c21 (racemic)
5 | inactive | inactive | 22% | inactive | inactive | inactive | 28% | NC(=O)C1CCCCCc2c(-c3ccc(Cl)cc3)n[nH]c21 (racemic)
6 | inactive | inactive | < 20% | inactive | inactive | inactive | < 20% | COc1ccc(-c2n[nH]c3c2CCCC3C(N)=O)cc1 (racemic)
7 | inactive | inactive | < 20% | inactive | inactive | inactive | 27% | NC(=O)C1CCCc2c(-c3cccc(Cl)c3)n[nH]c21 (racemic)

Continued, molecule first:

Row | SMILES | inhibition (Histone deacetylase 2) | inhibition [1] | inhibition [2] | inhibition [3] | inhibition [4] | inhibition (Histone deacetylase 1) | inhibition [5]
8 | CCOC(=O)C1CCCc2c(-c3ccc(Cl)c(F)c3)n[nH]c21 (racemic) | inactive | inactive | < 20% | inactive | inactive | inactive | < 20%
9 | CC1(C)Cc2c(-c3ccc(Br)cc3)n[nH]c2C(C(N)=O)C1 (racemic) | inactive | inactive | 42% | inactive | inactive | inactive | 56%
10 | NC(=O)C1Cc2ccccc2Cc2c(-c3ccc(Cl)cc3)n[nH]c21 (racemic) | inactive | inactive | 50% | inactive | inactive | inactive | 42%
11 | CC1(C)Cc2c(-c3cc4ccccc4s3)n[nH]c2C(C(N)=O)C1 (racemic) | inactive | inactive | 67% | inactive | inactive | inactive | 53%
12 | NC(=O)C1CC2(Cc3c(-c4ccc(Cl)cc4)n[nH]c31)OCCO2 (racemic) | inactive | inactive | < 20% | inactive | inactive | inactive | < 20%
13 | NC(=O)C1CCCc2c(-c3ccc(Cl)cc3Cl)n[nH]c21 (racemic) | inactive | inactive | < 20% | inactive | inactive | inactive | 24%
14 | Cn1cc(-c2n[nH]c3c2CCCC3C(N)=O)c2ccccc21 (racemic) | inactive | inactive | < 20% | inactive | inactive | inactive | < 20%
15 | NC(=O)C1CCCc2c(-c3cc4cc(Br)ccc4s3)n[nH]c21 (racemic) | inactive | inactive | 33% | inactive | inactive | inactive | 38%
16 | Cn1c(-c2n[nH]c3c2CC(C)(C)CC3C(N)=O)cc2ccccc21 (racemic) | inactive | inactive | < 20% | inactive | inactive | inactive | < 20%
17 | Cn1c(-c2n[nH]c3c2CCCC3C(N)=O)cc2cc(Cl)ccc21 (racemic) | inactive | inactive | 51% | inactive | inactive | inactive | 31%
18 | NC(=O)C1CCCc2c(-c3cc4ccccc4[nH]3)n[nH]c21 (racemic) | inactive | inactive | 43% | inactive | inactive | inactive | 46%
19 | CC1(C)CCC(C(N)=O)c2[nH]nc(-c3ccc(Cl)cc3)c21 (racemic) | inactive | inactive | < 20% | inactive | inactive | inactive | < 20%
